APP 5UTR inh: APP translation inhibition | actives 0.82% (n = 190,000) | AID 1285 | SH-SY5Y APP 5'UTR-luciferase reporter, luminescence | inhibition, % at 2 µM;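 active = inhibition above a set limit, derived from the sample mean plus 3 SD, cut at about 45% in these data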
MT stabilize HCS: microtubule stabilization, imaging screen | actives 0.83% (n = 200,000) | % tubulin-high responders, % at 10 µM | HeLa tubulin immunostaining HCS, 24 h; share of cells brighter than vehicle mean+2SD | AID 2205;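 active = plate Z-score above 3 for both tubulin-high and condensed-nucleus cell shares, with cell loss under 80%, at 10 µM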;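 note: anti alpha tubulin signal scored within the nucleus-defined area of each cell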
bCat nuc transl: alters nuclear translocation of beta-catenin in HeLa cells. immunofluorescence imaging. nuclear translocation activity, % at 5 µM. actives 0.3% (n = 190,000). AID 1665;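 active = nuclear translocation activity above 50% at 5 µM, with a well cell count of 50 or more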;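 note: per-cell ratio of nuclear to cytoplasmic median beta-catenin stain intensity; plate controls were DMSO negative control for no effect and GSK-3 inhibitor IX positive control for full effect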
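Assay system: human HeLa cells, native beta-catenin; doses: 5 µM primary, 0.02–20 µM confirmation; incubation: compound treatment 24 h, 37°C, 5% CO2; technique: fluorescence imaging of beta-catenin antibody stain plus DAPI; measure: % activation, nuclear-to-cytoplasmic median beta-catenin signal ratio per cell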
Ba/F3 V617F tox: lowers viability of Ba/F3 cells expressing EpoR and JAK2V617F | ATP luminescence | inhibition, % at 5.6 µM | actives 1.1% (n = 220,000) | AID 1446;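 active = inhibition above the campaign mean plus 3 SD over all tested compounds, cut at about 24% in these data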;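 note: cytokine-independent growth of Ba/F3 cells driven by EpoR plus mutant JAK2; 0% = DMSO-treated cells and 100% = JAK inhibitor I control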
L major viab: Leishmania major promastigote growth inhibition; inhibition, % at 10 µM; actives 9% (n = 200,000); Leishmania major promastigotes, resazurin fluorescence viability; in the data active = inhibition above about 50%;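 note: promastigotes grown with compound for 44 hours at 28 °C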
BaF3 parental: reduces parental Ba/F3 cell viability, JAK2V617F counter-screen; actives 1.1% (n = 220,000); CellTiter-Glo ATP luminescence; inhibition, % at 5.6 µM; AID 1486;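 active = inhibition above a per-campaign cutoff, the mean inhibition of all tested compounds plus 3 SD, cut at about 27% in these data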;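 note: 0% = DMSO wells and 100% = JAK Inhibitor I control wells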
* marks the source's active call; other numbers are inactive results; nt = not tested or not shown. Hits are enriched below; roughly 9.6% of the tested compounds scored in any of these assays.

SMILES	APP 5UTR inh	MT stabilize HCS	bCat nuc transl	Ba/F3 V617F tox	L major viab	BaF3 parental
O=[N+]([O-])c1ccc(N/N=C/c2sc(N3CCOCC3)nc2-c2ccccc2)c(S(=O)(=O)Nc2ccccc2Cl)c1	-1	9	4	-2	70*	2
OCCNCCNCc1ccccc1OCc1ccccc1	-6	2	0	0	16	8
Cc1ccc(-c2c[n+](CC(=O)OCc3ccccc3)c3n2CCC3)cc1	-23	1	3	0	-4	4
O=C(NC1CC1)C1CCN(C2CCN(C(=O)CC3=CCCCC3)CC2)CC1	0	1	-1	-3	75*	0
Cc1cc(N2CCN(S(=O)(=O)c3ccc(Cl)c(Cl)c3)CC2)c2ccccc2n1	0	8	1	3	74*	4
CCCC[n+]1ccn(-c2nc3ccccc3nc2[N-]S(=O)(=O)c2ccc(C)cc2)c1	16	1	nt	5	99*	15
O=C(NCc1c(Cl)cccc1Cl)c1ccc2nnsc2c1	nt	nt	-2	-1	nt	3
Cc1ccc(Oc2nc3ccccc3n3c(C)nnc23)c(C)c1	2	2	0	1	-2	1
O=C(CC(c1ccccc1)c1cc(Br)ccc1O)NCc1ccco1 (configuration not stated)	1	5	0	-1	99*	3
COCc1cc(C)nc(N/N=C/c2ccc(-c3cc(C(=O)O)ccc3Cl)o2)c1C#N	-15	2	-2	0	-5	5
CCn1c(CNC(=O)c2ccco2)nnc1SCC(=O)c1ccccc1	4	2	1	1	-7	4
COC(=O)c1ccc(C(=O)OC)c(NC(=O)N2c3ccccc3Sc3ccccc32)c1	10	12	-1	-3	2	-3
O=C(N/N=C/c1ccc[nH]1)c1ccc([N+](=O)[O-])cc1	7	5	1	3	79*	7
Fc1ccc(Cn2nnc(-c3ccc(CN4CCOCC4)cc3)n2)cc1	-12	2	-1	-2	95*	0
Cc1nc(C(=O)N/N=C/c2[nH]ncc2Br)cs1	nt	nt	-5	-5	nt	2
Fc1ccc(-c2csc(-c3ccncc3)n2)cc1	-6	8	0	1	9	2
Cc1ccc(-c2cc(C(F)(F)F)n3nc(C(=O)NCCCn4ccnc4)cc3n2)cc1C	-1	4	2	-1	100*	-2
Cc1ccc2nc(N3CCN(c4cccc(C)c4C)CC3)c3nnnn3c2c1	6	2	6	1	-3	-3
COc1ccc(C(O)P(=O)(OC(C)C)OC(C)C)c(OC)c1 (configuration not stated)	nt	nt	-5	-1	nt	-3
COc1ccc(CNc2ccc(Br)cc2)cc1	-18	1	-1	-3	99*	6
O=C(NCCCN1CCOCC1)C(=O)N/N=C/c1ccccc1O	nt	nt	2	-3	nt	-2
CCOc1cc(/C=N/NC(=O)c2cc(-c3cccnc3)nc3ccccc23)ccc1O	-10	4	-1	-1	0	4
COc1ccc(C(c2c(C)[nH]n(-c3ccccc3)c2=O)c2c(C)[nH]n(-c3ccccc3)c2=O)cc1OC	-11	3	1	1	88*	0
Cc1c(C(=O)N2CCOCC2)[nH]c2c1C(=O)CC(c1ccccc1Cl)C2 (configuration not stated)	85*	41*	nt	85*	0	84*
COc1ccc(C2OC[C@H]3O[C@H](O)[C@H](NC(C)=O)[C@@H](O)[C@@H]3O2)cc1 (some centres not stated)	2	4	2	-1	-7	8
SMILES	APP 5UTR inh	MT stabilize HCS	bCat nuc transl	Ba/F3 V617F tox	L major viab	BaF3 parental
CCOC(=O)c1cc(NC(=O)CSc2nnc(CN3CCOCC3)n2C)ccc1Cl	-8	2	nt	4	-3	-2
CCOc1ccccc1NC(=O)C(OC(=O)c1ccccc1O)c1ccccc1 (configuration not stated)	-11	4	-2	3	6	5
COc1ccc(OC)c(NC(=O)Cc2coc3ccc4ccccc4c23)c1	68*	2	-3	-3	14	4
Oc1ccc(Nc2nc(-c3ccc4ccccc4c3)cs2)cc1	2	3	nt	99*	6	57*
COc1ccccc1CNC(=S)Nc1ccc2nc(N3CCN(C)CC3)cc(C)c2c1	-22	1	-1	1	100*	8
N=C1S/C(=C\c2ccco2)C(=O)N1c1nccs1	-6	5	-3	3	90*	4
Fc1ccc(/C=N/Nc2ccccn2)cc1	-49	2	0	2	69*	6
Cc1cc(C)cc(N(CC(=O)N2CCN(Cc3ccccc3)CC2)S(=O)(=O)c2c(C)noc2C)c1	-13	7	-1	-4	-5	0
CCCC1=Nc2cc(C(=O)NCCCOC(C)C)ccc2Sc2ccccc21	2	22*	72*	7	12	11
CCOC(=O)c1ccc(CNC(=O)c2cc(C(C)(C)C)oc2C)o1	13	3	3	-2	0	4
CC(=O)Nc1ccc(OCC(=O)N2CCC(Cc3ccccc3)CC2)cc1	-15	2	-1	7	4	9
CNS(=O)(=O)c1ccc(NC(=S)Nc2ccc3c(c2)OCO3)cc1	-36	1	-1	-1	1	10
CC(=O)c1ccc(NC(=O)C(C)N2CCN(C/C=C/c3ccccc3)CC2)cc1 (configuration not stated)	-6	3	1	2	86*	6
CCOc1ccc2[nH]c(=O)c(CN(CCN3CCCC3)C(=S)Nc3ccccc3OCC)cc2c1	6	3	1	-6	98*	3
CC1CCN(C(=O)C2CCN(S(=O)(=O)c3cc(Cl)ccc3Cl)CC2)CC1	nt	nt	-1	3	nt	-9
CC(Oc1cccc(Cl)c1)C(=O)Nc1ccc([N+](=O)[O-])cn1 (configuration not stated)	-2	7	nt	4	61*	5
c1ccc(COc2ccc(OCCCNC3CCCC3)cc2)cc1	-14	4	1	0	100*	4
CCOc1cc(C)c(S(=O)(=O)Nc2ccc3cn[nH]c3c2)cc1C	6	3	-2	5	39	40*
O=C(COc1ccc2oc(-c3ccccc3)cc(=O)c2c1)Nc1ccccc1	-41	5	0	-4	-6	1
C=CCn1c(C(CCCC)CC(C)O)n[nH]c1=S (configuration not stated)	-5	5	-2	2	33	7
CN(Cc1cccs1)C(=O)Cn1cnc2cc([N+](=O)[O-])ccc2c1=O	-8	2	0	-1	1	2
Cc1ccc(NC2=C(N3CCCCC3)C(=O)c3ccccc3C2=O)cc1	-25	2	0	96*	97*	98*
COc1cccc(-c2noc(C3CCCN(S(=O)(=O)c4cccc(Cl)c4C)C3)n2)c1 (configuration not stated)	-9	4	0	-4	1	0
CC(NC(=O)C1CCN(S(=O)(=O)c2cc([N+](=O)[O-])ccc2Cl)CC1)c1ccccc1 (configuration not stated)	3	5	-1	0	11	5
